Measurements: ChEMBL document CHEMBL1770060, “Diaryl urea analogues of SB-334867 as orexin-1 receptor antagonists” (Bioorg Med Chem Lett, 2011)
Activity calls are given as the source filed them. No cut-off for these calls is given here.

Legend:
[1] = biological target: T1, Orexin/Hypocretin receptor type 1 (Homo sapiens) (UniProt O43613); assay: Antagonist activity at OX1 receptor expressed in CHO cells assessed as inhibition of orexin-A-induced calcium mobilization by FlexStation assay; type: functional, cell-based
T1 sequence (whole entry): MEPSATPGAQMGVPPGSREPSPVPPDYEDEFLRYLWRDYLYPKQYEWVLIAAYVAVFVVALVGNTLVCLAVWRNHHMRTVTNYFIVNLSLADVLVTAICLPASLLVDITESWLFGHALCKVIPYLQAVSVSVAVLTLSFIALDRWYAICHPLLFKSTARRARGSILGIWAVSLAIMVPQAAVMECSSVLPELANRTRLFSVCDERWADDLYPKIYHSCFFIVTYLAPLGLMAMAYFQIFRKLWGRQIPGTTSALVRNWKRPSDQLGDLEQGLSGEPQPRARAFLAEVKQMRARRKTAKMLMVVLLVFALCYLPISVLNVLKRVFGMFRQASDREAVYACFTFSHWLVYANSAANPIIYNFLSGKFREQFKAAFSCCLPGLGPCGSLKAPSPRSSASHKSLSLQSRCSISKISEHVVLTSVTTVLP
How it was run: (§1)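 Cells stably expressing OX1 or OX2 receptor, dye-loaded 1 h. EC50s came from a three-parameter logistic fit. Ke = [L]/(DR−1), DR = A'/A. Duplicates; ≥3 (OX1) or ≥2 (OX2) independent experiments.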

[2] = biological target: T2, Orexin receptor type 2 (Homo sapiens) (UniProt O43614); assay: Antagonist activity at OX2 receptor expressed in CHO cells assessed as inhibition of orexin-A-induced calcium mobilization by FlexStation assay; type: functional, cell-based; how it was run: as §1
T2 sequence (whole entry): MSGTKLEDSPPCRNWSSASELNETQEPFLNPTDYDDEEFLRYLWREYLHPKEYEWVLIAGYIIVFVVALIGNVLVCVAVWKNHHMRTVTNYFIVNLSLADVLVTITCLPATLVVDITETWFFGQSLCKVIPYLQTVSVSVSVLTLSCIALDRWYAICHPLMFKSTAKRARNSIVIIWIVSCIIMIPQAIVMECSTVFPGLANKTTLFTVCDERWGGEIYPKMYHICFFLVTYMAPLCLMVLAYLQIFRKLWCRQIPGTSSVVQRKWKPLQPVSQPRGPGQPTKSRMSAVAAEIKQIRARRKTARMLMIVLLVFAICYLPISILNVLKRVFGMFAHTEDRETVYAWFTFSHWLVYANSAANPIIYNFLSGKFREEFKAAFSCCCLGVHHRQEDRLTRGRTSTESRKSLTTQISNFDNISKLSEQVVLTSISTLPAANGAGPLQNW

[3] = biological target: T1, Orexin/Hypocretin receptor type 1 (Homo sapiens); assay: Agonist activity at OX1 receptor expressed in CHO cells at 10 uM by FlexStation assay; type: functional, cell-based
How it was run: (§2)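 Separate cell lines stably expressing OX1 or OX2 receptor were loaded with calcium-sensitive dye for 1 h. Compounds were tested alone at 10 µM for intrinsic agonist activity, read as a rise in fluorescence (intracellular calcium) on the FlexStation.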

[4] = biological target: T2, Orexin receptor type 2 (Homo sapiens); assay: Agonist activity at OX2 receptor expressed in CHO cells at 10 uM by FlexStation assay; type: functional, cell-based; how it was run: as §2
[5] = Selectivity ratio of Ke for OX2 receptor to Ke for OX1 receptor

Row | Ke [1] [nM] | Ke [2] [nM] | Activity [3] | Activity [4] | Ratio Ke [5] | Structure (SMILES)
1 | 13.4 | 1620 | inactive | inactive | – | O=C(Nc1ccc2c(c1)OCO2)Nc1ccnc2c(F)cccc12
2 | 965 | > 10000 | inactive | inactive | > 10 | COc1ccc(NC(=O)Nc2ccnc3c(F)cccc23)cc1OC
3 | > 10000 | > 10000 | inactive | inactive | – | CN(C)c1ccc(CC(=O)Nc2ccnc3c(F)cccc23)cc1
4 | 45 | 1190 | inactive | inactive | 50 | Cc1nc2ccc(NC(=O)Nc3ccnc4cccnc34)cc2o1
